Results from ChEMBL document CHEMBL5661979, “Pharmacological inhibition of BMK1 suppresses tumor growth through promyelocytic leukemia protein” (Cancer Cell, 2010).
Active and inactive are the calls of the source. The rule behind the calls is not given here.

What was measured:
[1] = molecular target: Calcium/calmodulin-dependent protein kinase type II subunit delta (Homo sapiens, UniProt Q13557); test: Inhibition of CAMK2d in human HeLa cells lysate pre incubated for 15 mins followed by ADP acyl phosphate probe addition and measured after 10 mins by LC-MS/MS analysis; format: subcellular
Summary of the method: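 KiNativ-type profiling in HeLa lysate (5 mg/mL total protein). Lysate preincubated 15 min with inhibitor at 50, 10, 2, 0.8 or 0 μM, then ATP or ADP acylphosphate probe added (5 μM final) for 10 min. Reaction stopped with urea and analysed by targeted MS, using up to four fragment ions per kinase peptide-probe conjugate. % inhibition calculated against untreated lysate. Duplicate reactions.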

[2] = Half life in Sprague-Dawley rat at 2 mg/kg, po measured up to 8 hrs by LC-MS/MS analysis; format: ADME, organism-based; settings: in vivo
Summary of the method: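 Sprague-Dawley rats given one intravenous dose or one oral dose of 2 mg/kg. Plasma drug concentrations were followed over time, with samples taken out to 8 hr after dosing. PK parameters (clearance, volume of distribution, half-life, oral bioavailability, Cmax) were calculated from these concentration–time data.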

[3] = molecular target: Serine/threonine-protein kinase Nek9 (Homo sapiens, UniProt Q8TD19); test: Inhibition of NEK9 in human HeLa cells lysate pre incubated for 15 mins followed by ATP acyl phosphate probe addition and measured after 10 mins by LC-MS/MS analysis; format: subcellular
Serine/threonine-protein kinase Nek9, sequence (Q8TD19 whole entry): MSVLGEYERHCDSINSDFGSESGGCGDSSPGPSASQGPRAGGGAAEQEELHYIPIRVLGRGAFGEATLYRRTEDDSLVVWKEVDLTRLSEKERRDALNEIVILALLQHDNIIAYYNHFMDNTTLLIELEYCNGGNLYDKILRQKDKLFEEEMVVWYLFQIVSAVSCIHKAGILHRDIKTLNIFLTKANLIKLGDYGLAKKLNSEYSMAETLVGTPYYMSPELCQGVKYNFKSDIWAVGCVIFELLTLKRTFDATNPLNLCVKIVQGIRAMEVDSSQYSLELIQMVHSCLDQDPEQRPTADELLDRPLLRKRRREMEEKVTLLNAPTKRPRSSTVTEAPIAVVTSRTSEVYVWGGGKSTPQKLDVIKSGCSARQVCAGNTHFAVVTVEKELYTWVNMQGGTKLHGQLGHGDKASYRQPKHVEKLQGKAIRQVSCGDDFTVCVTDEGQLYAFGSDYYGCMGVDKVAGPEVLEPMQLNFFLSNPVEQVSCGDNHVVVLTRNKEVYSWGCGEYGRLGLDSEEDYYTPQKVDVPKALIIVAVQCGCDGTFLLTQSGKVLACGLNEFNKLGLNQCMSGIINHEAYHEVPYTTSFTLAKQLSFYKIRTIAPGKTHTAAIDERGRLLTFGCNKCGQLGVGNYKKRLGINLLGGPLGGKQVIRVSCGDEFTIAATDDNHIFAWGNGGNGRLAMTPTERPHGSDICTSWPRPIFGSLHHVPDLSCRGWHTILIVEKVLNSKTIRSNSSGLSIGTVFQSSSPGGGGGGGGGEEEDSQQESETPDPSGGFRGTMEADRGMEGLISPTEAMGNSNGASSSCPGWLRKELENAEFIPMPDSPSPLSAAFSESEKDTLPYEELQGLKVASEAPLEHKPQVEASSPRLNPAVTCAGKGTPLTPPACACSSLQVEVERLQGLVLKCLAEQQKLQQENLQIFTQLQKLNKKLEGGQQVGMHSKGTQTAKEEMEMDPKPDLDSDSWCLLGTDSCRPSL

[4] = molecular target: Macrophage-stimulating protein receptor (Homo sapiens, UniProt Q04912); test: Inhibition of RON in human HeLa cells lysate at 2 uM pre incubated for 15 mins followed by ADP acyl phosphate probe addition and measured after 10 mins by LC-MS/MS analysis relative to control; format: subcellular; settings: time 25.0 min
Macrophage-stimulating protein receptor, sequence (Q04912 25-304 limits assumed): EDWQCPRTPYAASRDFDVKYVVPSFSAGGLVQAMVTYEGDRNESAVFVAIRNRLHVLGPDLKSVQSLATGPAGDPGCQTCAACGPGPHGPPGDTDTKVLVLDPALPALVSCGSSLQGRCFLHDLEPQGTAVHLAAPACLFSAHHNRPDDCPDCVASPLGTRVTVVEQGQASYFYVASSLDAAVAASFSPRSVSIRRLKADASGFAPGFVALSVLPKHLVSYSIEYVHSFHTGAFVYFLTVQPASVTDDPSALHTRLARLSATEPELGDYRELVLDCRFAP
Macrophage-stimulating protein receptor, sequence (Q04912 310-1400 limits assumed): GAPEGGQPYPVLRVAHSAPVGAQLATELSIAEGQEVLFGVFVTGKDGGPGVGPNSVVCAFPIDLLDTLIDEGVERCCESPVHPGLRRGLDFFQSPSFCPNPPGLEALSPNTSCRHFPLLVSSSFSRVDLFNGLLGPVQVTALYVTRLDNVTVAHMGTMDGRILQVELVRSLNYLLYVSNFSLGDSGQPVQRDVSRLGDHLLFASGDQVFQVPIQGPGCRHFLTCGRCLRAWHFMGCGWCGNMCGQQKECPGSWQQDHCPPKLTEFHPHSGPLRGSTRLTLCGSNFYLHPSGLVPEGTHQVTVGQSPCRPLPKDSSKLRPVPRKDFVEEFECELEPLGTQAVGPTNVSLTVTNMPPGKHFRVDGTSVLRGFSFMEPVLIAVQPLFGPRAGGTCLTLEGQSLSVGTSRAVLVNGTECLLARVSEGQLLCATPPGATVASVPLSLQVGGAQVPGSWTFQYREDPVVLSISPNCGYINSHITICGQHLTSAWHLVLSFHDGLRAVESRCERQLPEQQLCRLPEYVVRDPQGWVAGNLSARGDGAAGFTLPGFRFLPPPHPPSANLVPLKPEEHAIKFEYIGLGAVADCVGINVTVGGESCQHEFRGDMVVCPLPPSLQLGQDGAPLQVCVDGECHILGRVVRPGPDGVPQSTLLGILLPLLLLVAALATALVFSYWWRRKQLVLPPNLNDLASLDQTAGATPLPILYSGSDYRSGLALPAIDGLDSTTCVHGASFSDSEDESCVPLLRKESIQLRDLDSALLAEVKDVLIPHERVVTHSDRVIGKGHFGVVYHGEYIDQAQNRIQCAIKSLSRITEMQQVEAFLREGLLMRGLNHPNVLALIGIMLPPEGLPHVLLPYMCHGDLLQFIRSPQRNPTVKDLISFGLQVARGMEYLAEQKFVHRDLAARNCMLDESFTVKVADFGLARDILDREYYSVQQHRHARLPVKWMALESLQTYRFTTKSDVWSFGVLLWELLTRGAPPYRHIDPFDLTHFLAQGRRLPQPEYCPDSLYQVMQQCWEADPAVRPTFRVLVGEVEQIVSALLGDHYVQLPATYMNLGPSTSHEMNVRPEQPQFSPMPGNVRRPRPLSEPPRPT

[5] = Inhibition of CK1g1/g2/g3 in human HeLa cells lysate at 50 uM pre incubated for 15 mins followed by ADP acyl phosphate probe addition and measured after 10 mins by LC-MS/MS analysis relative to control; settings: 25 min, condition cancer
[6] = molecular target: Serine/threonine-protein kinase Nek8 (Homo sapiens) (UniProt Q86SG6); test: Inhibition of NEK8 in human HeLa cells lysate at 2 uM pre incubated for 15 mins followed by ADP acyl phosphate probe addition and measured after 10 mins by LC-MS/MS analysis relative to control; format: subcellular; settings: time 25.0 min
Serine/threonine-protein kinase Nek8 (Homo sapiens), sequence (Q86SG6 whole entry): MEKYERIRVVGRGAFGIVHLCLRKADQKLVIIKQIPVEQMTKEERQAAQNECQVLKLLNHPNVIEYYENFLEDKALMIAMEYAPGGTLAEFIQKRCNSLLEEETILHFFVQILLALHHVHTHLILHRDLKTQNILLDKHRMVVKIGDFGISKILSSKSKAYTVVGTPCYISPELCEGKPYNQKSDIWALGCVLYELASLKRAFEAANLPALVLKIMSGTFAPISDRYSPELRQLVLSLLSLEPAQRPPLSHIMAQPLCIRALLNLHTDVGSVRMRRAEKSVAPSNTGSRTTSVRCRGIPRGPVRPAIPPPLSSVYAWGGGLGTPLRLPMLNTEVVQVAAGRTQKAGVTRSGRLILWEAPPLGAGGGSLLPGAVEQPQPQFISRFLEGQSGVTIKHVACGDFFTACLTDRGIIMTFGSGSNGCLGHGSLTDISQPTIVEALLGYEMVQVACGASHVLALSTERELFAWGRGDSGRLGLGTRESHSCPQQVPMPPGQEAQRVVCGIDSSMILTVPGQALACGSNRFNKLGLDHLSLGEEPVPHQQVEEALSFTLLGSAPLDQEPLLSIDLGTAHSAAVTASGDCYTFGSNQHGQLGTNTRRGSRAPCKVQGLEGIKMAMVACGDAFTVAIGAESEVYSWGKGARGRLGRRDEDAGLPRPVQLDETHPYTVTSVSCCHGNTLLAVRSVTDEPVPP

[7] = Toxicity in C57Bl/6 mouse assessed as effect on phosphorus level at 50 mg/kg, ip for 14 days (reference value: 6.8 mg/dl); format: organism-based; settings: in vivo, 336 h, time 14 day
[8] = molecular target: Serine/threonine-protein kinase LATS1 (Homo sapiens, UniProt O95835); test: Inhibition of LATS1 in human HeLa cells lysate pre incubated for 15 mins followed by ATP acyl phosphate probe addition and measured after 10 mins by LC-MS/MS analysis; format: subcellular
Serine/threonine-protein kinase LATS1, sequence (O95835 whole entry): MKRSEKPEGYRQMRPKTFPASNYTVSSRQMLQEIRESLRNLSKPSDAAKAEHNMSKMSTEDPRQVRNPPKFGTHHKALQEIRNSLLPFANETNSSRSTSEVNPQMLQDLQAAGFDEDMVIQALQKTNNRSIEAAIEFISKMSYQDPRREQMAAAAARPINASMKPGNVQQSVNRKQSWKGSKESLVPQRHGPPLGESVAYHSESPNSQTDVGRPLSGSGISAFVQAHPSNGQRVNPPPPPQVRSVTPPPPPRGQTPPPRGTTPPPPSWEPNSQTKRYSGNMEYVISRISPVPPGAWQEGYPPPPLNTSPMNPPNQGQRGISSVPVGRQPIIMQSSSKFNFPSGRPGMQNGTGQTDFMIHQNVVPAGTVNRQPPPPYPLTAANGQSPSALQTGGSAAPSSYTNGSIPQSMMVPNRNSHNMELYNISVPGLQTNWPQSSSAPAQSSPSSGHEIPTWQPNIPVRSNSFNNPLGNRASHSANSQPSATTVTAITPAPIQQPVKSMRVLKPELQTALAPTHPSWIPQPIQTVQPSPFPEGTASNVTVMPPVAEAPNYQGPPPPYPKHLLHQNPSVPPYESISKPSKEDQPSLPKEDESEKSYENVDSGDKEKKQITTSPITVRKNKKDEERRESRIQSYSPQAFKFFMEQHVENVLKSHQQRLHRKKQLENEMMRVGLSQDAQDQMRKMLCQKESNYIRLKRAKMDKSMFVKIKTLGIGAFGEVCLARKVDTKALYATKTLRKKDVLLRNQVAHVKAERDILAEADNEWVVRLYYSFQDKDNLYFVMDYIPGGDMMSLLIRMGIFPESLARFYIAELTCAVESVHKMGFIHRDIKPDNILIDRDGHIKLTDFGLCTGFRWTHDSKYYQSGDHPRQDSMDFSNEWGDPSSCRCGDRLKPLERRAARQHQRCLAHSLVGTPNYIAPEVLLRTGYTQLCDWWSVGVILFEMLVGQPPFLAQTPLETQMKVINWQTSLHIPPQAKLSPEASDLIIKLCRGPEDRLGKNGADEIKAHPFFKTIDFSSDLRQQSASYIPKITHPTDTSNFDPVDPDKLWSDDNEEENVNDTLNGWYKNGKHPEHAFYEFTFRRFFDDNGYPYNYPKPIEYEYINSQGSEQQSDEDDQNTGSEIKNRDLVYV

[9] = molecular target: Serine/threonine-protein kinase TAO3 (Homo sapiens, UniProt Q9H2K8); test: Inhibition of TAO3 in human HeLa cells lysate pre incubated for 15 mins followed by ATP acyl phosphate probe addition and measured after 10 mins by LC-MS/MS analysis; format: subcellular
[10] = molecular target: Cyclin-dependent kinase 16 (Homo sapiens, UniProt Q00536); test: Inhibition of PCTAIRE1 in human HeLa cells lysate at 2 uM pre incubated for 15 mins followed by ADP acyl phosphate probe addition and measured after 10 mins by LC-MS/MS analysis relative to control; format: subcellular; settings: time 25.0 min
[11] = molecular target: T1, Serine/threonine-protein kinase Chk1 (Homo sapiens) (UniProt O14757); test: Inhibition of CHK1 in human HeLa cells lysate at 2 uM pre incubated for 15 mins followed by ATP acyl phosphate probe addition and measured after 10 mins by LC-MS/MS analysis relative to control; format: subcellular; settings: time 25.0 min
T1 sequence (whole entry): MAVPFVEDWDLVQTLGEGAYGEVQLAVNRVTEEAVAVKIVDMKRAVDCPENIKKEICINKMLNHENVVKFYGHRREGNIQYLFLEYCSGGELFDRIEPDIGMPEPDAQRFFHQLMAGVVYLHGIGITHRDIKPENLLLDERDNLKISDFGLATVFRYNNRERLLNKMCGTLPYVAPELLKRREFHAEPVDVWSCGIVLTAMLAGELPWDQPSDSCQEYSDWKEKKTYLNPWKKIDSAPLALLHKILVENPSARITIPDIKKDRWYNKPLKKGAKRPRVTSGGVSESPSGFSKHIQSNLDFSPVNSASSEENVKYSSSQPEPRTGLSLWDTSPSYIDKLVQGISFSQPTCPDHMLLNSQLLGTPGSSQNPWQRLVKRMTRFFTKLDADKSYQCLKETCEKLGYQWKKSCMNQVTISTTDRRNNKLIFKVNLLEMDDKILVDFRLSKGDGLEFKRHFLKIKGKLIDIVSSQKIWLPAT

[12] = molecular target: Mitogen-activated protein kinase kinase kinase kinase 2 (Homo sapiens, UniProt Q12851); test: Inhibition of GCK in human HeLa cells lysate pre incubated for 15 mins followed by ADP acyl phosphate probe addition and measured after 10 mins by LC-MS/MS analysis; format: subcellular
Mitogen-activated protein kinase kinase kinase kinase 2, sequence (Q12851 whole entry): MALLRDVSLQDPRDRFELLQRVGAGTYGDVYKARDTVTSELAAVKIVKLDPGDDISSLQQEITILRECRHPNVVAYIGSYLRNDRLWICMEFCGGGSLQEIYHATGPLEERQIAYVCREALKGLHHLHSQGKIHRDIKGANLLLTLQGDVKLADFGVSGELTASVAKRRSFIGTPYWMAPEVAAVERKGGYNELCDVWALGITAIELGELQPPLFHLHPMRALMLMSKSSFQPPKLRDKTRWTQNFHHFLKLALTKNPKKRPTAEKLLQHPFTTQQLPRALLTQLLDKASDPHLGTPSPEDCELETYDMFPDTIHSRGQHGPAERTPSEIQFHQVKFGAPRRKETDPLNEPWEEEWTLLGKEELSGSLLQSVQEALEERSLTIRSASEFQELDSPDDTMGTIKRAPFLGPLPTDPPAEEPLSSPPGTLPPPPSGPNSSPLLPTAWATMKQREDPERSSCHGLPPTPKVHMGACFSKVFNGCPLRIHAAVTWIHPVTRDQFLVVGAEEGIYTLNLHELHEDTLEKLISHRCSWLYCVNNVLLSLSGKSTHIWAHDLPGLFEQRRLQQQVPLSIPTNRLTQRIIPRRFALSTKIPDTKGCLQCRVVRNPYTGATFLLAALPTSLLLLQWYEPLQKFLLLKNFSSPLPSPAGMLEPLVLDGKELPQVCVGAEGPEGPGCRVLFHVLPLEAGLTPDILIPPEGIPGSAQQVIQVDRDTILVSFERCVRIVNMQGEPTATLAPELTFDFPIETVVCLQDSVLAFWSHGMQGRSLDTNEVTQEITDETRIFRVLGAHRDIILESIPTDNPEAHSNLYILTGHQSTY

[13] = tested on: Lewis lung carcinoma; test: Antitumor activity against mouse LL2 cells allografted in C57Bl/6 mouse assessed as reduction tumor growth at 50 mg/kg, ip administered on day 7 post implantation measured after 17 days; format: functional, organism-based; settings: time 10.0 day
Summary of the method: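 LL/2 cells (1×10^6, in DMEM) were injected s.c. into the right flank of 6-week-old C57Bl/6 mice on day 0. Dosing was 50 mg/kg i.p. twice daily, starting on day 1, 7 or 10 and continuing to day 17; controls received carrier. 6 mice per treated group. Tumors were measured every 2–3 days.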

[14] = molecular target: Peripheral plasma membrane protein CASK (Homo sapiens) (UniProt O14936); test: Inhibition of CASK in human HeLa cells lysate at 2 uM pre incubated for 15 mins followed by ADP acyl phosphate probe addition and measured after 10 mins by LC-MS/MS analysis relative to control; format: subcellular; settings: time 25.0 min
Summary of the method: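 KiNativ profiling in HeLa lysate (5 mg/mL total protein). Lysate incubated 15 min with inhibitor at 50, 10, 2, 0.8 or 0 μM. ATP or ADP acylphosphate probe then added (5 μM final) and reacted 10 min. Reaction stopped with urea and analysed by targeted MS, using up to four fragment ions per kinase peptide-probe conjugate. % inhibition taken against untreated lysate. Run in duplicate.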

[15] = Inhibition of SRPK1/2 in human HeLa cells lysate pre incubated for 15 mins followed by ADP acyl phosphate probe addition and measured after 10 mins by LC-MS/MS analysis; format: subcellular

Compound `CCOc1cc(N2CCC(O)CC2)ccc1Nc1ncc2c(n1)N(C)c1ccccc1C(=O)N2C` has an IC50 [1] of over 50 µM, a half-life [2] of 3.4 h and an IC50 [3] of over 50 µM. It also gave an inhibition [4] of 23.7%, an inhibition at 50 µM [5] of -80.5% and an inhibition [6] of 30.2%. It also gave an Activity [7] of 6.4 mg/dL, an IC50 [8] of over 50 µM and an IC50 [9] of over 50 µM. It also gave an inhibition [10] of 17.5%, an inhibition [11] of 5.4% and an IC50 [12] of over 50 µM. The Activity [13] was “Active”, the inhibition [14] was 12.1% and the IC50 [15] was over 50 µM.
